From ChEMBL document CHEMBL2086261, “A focused sulfated glycoconjugate Ugi library for probing heparan sulfate-binding angiogenic growth factors” (Bioorg Med Chem Lett, 2012)

Columns and labels:
[1] = biological target: Fibroblast growth factor 1 (Homo sapiens, UniProt P05230); experiment: Binding affinity to FGF1 by surface plasmon resonance-based solution affinity assay
Method in brief: (§1)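 Dissociation constants (Kd) for ligand binding to FGF-1, FGF-2 and VEGF were determined by an SPR solution affinity assay. Some entries come from a single measurement only.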

[2] = biological target: T1, Vascular endothelial growth factor A, long form (Homo sapiens, UniProt P15692); experiment: Binding affinity to VEGF by surface plasmon resonance-based solution affinity assay; method in brief: as §1
T1 sequence (P15692 whole entry): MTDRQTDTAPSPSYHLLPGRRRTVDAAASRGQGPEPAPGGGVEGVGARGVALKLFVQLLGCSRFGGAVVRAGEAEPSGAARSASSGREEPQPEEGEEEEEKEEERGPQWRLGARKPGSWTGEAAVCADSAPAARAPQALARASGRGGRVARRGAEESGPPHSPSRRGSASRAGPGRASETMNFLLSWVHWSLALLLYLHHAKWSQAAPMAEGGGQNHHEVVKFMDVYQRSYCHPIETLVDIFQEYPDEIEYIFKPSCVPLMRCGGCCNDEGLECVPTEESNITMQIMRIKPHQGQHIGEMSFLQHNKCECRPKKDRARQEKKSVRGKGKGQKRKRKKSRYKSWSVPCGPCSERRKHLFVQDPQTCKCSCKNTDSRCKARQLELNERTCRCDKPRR

[3] = biological target: Fibroblast growth factor 2 (Homo sapiens, UniProt P09038); experiment: Binding affinity to FGF2 by surface plasmon resonance-based solution affinity assay; method in brief: as §1
Fibroblast growth factor 2, sequence (P09038 143-288 limits assumed): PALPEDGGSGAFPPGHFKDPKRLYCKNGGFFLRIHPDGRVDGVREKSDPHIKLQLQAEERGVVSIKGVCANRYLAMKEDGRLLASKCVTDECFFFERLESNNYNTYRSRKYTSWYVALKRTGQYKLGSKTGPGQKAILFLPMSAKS

Fibroblast growth factor 1, sequence (P05230 whole entry): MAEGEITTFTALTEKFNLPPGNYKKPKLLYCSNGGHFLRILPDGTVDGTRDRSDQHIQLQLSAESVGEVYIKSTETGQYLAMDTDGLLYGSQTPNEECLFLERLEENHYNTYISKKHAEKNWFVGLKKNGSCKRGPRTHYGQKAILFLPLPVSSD

Structure (SMILES) | Kd [1] [µM] | Kd [2] [µM] | Kd [3] [µM]
CO[C@H]1O[C@H](CNC(=O)CN(C(C)=O)c2ccccc2)[C@@H](OS(=O)(=O)O)[C@H](OS(=O)(=O)O)[C@@H]1OS(=O)(=O)O | 196 | 76 | 480
CO[C@H]1O[C@H](CNC(=O)CN(Cc2ccccc2)C(C)=O)[C@@H](OS(=O)(=O)O)[C@H](OS(=O)(=O)O)[C@@H]1OS(=O)(=O)O | 140 | 77 | 192
CO[C@H]1O[C@H](CNC(=O)CN(CCc2ccccc2)C(C)=O)[C@@H](OS(=O)(=O)O)[C@H](OS(=O)(=O)O)[C@@H]1OS(=O)(=O)O | 224 | 109 | 680
CO[C@H]1O[C@H](CNC(=O)CN(C(C)=O)C2CCCCC2)[C@@H](OS(=O)(=O)O)[C@H](OS(=O)(=O)O)[C@@H]1OS(=O)(=O)O | 310 | 1700 | 413
CO[C@H]1O[C@H](CNC(=O)CN(C(C)=O)C2CCCCCC2)[C@@H](OS(=O)(=O)O)[C@H](OS(=O)(=O)O)[C@@H]1OS(=O)(=O)O | 370 | 3000 | 410
CO[C@H]1O[C@H](CNC(=O)CN(C(C)=O)C2CCCCCCCCCCC2)[C@@H](OS(=O)(=O)O)[C@H](OS(=O)(=O)O)[C@@H]1OS(=O)(=O)O | 265 | 1200 | 480
CCCCC1CCC(N(CC(=O)NC[C@H]2O[C@H](OC)[C@@H](OS(=O)(=O)O)[C@@H](OS(=O)(=O)O)[C@@H]2OS(=O)(=O)O)C(C)=O)CC1 (stereo not given in full) | 243 | 1000 | 540
CO[C@H]1O[C@H](CNC(=O)CNC(=O)Cc2cccc(Cl)c2)[C@@H](OS(=O)(=O)O)[C@H](OS(=O)(=O)O)[C@@H]1OS(=O)(=O)O | 37 | 45.3 | 430
CO[C@H]1O[C@H](CNC(=O)CN(CCOS(=O)(=O)O)C(C)=O)[C@@H](OS(=O)(=O)O)[C@H](OS(=O)(=O)O)[C@@H]1OS(=O)(=O)O | 95 | 280 | 240
CCN(CC(=O)NC[C@H]1O[C@H](OC)[C@@H](OS(=O)(=O)O)[C@@H](OS(=O)(=O)O)[C@@H]1OS(=O)(=O)O)C(=O)COS(=O)(=O)O | 174 | 512 | 
CCN(CC(=O)NC[C@H]1O[C@H](OC)[C@@H](OS(=O)(=O)O)[C@@H](OS(=O)(=O)O)[C@@H]1OS(=O)(=O)O)C(=O)CCC(=O)O | 338 | 207 | 291
CCN(CC(=O)NC[C@H]1O[C@H](OC)[C@@H](OS(=O)(=O)O)[C@@H](OS(=O)(=O)O)[C@@H]1OS(=O)(=O)O)C(=O)CCCCC(=O)O | 160 | 104 | 480
CCN(CC(=O)NC[C@H]1O[C@H](OC)[C@@H](OS(=O)(=O)O)[C@@H](OS(=O)(=O)O)[C@@H]1OS(=O)(=O)O)C(=O)CCCCCCCCCOS(=O)(=O)O | 111 | 545 | 240
CCN(CC(=O)NC[C@H]1O[C@H](OC)[C@@H](OS(=O)(=O)O)[C@@H](OS(=O)(=O)O)[C@@H]1OS(=O)(=O)O)C(=O)c1ccccc1 | 366 | 1100 | 480
CCN(CC(=O)NC[C@H]1O[C@H](OC)[C@@H](OS(=O)(=O)O)[C@@H](OS(=O)(=O)O)[C@@H]1OS(=O)(=O)O)C(=O)CCc1ccccc1 |  | 596 | 
CCN(CC(=O)NC[C@H]1O[C@H](OC)[C@@H](OS(=O)(=O)O)[C@@H](OS(=O)(=O)O)[C@@H]1OS(=O)(=O)O)C(=O)CCCc1ccccc1 | 500 | 81 | 400
CC(=O)N(CC(=O)NCCO[C@H]1O[C@H](COS(=O)(=O)O)[C@@H](OS(=O)(=O)O)[C@H](OS(=O)(=O)O)[C@@H]1OS(=O)(=O)O)c1ccccc1 | 97 | 402 | 240
CC(=O)N(CC(=O)NCCO[C@H]1O[C@H](COS(=O)(=O)O)[C@@H](OS(=O)(=O)O)[C@H](OS(=O)(=O)O)[C@@H]1OS(=O)(=O)O)Cc1ccccc1 | 25 | 76.6 | 287
CC(=O)N(CCc1ccccc1)CC(=O)NCCO[C@H]1O[C@H](COS(=O)(=O)O)[C@@H](OS(=O)(=O)O)[C@H](OS(=O)(=O)O)[C@@H]1OS(=O)(=O)O | 11.8 | 29 | 113
O=C(CNC(=O)Cc1cccc(Cl)c1)NCCO[C@H]1O[C@H](COS(=O)(=O)O)[C@@H](OS(=O)(=O)O)[C@H](OS(=O)(=O)O)[C@@H]1OS(=O)(=O)O | 170 | 91 | 837
CCN(CC(=O)NCCO[C@H]1O[C@H](COS(=O)(=O)O)[C@@H](OS(=O)(=O)O)[C@H](OS(=O)(=O)O)[C@@H]1OS(=O)(=O)O)C(=O)CCC(=O)O | 43 | 40 | 122
CCN(CC(=O)NCCO[C@H]1O[C@H](COS(=O)(=O)O)[C@@H](OS(=O)(=O)O)[C@H](OS(=O)(=O)O)[C@@H]1OS(=O)(=O)O)C(=O)CCCCC(=O)O | 44 | 81 | 188
CCN(CC(=O)NCCO[C@H]1O[C@H](COS(=O)(=O)O)[C@@H](OS(=O)(=O)O)[C@H](OS(=O)(=O)O)[C@@H]1OS(=O)(=O)O)C(=O)CCCCCCCCCOS(=O)(=O)O | 20 | 50 | 157
CO[C@H]1O[C@H](CN=[N+]=[N-])[C@@H](OS(=O)(=O)O)[C@H](OS(=O)(=O)O)[C@@H]1OS(=O)(=O)O | 343 | 630 | 210
CO[C@H]1O[C@H](COS(=O)(=O)O)[C@@H](OS(=O)(=O)O)[C@H](OS(=O)(=O)O)[C@@H]1OS(=O)(=O)O |  | 198 | 
